In ChEMBL document CHEMBL2417505, “Discovery of 7-azaindole based anaplastic lymphoma kinase (ALK) inhibitors: wild type and mutant (L1196M) active compounds with unique binding mode” (Bioorg Med Chem Lett, 2013):

Assays:
Homo sapiens = species on record: Homo sapiens; test: Selectivity ratio of IC50 for aurora A kinase (unknown origin) to IC50 for human recombinant ALK
[1] = target: ALK tyrosine kinase receptor (Homo sapiens, UniProt Q9UM73, L1196M); test: Inhibition of human ALK L1196M mutant after 30 mins by TR-FRET assay
How it was run: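 L1196M mutant ALK enzyme run in TR-FRET as for wild type (HEPES pH 7.1 buffer, ULight poly-GT substrate, Eu anti-phosphotyrosine detection, 30 min reaction) but with 0.5µM ATP; IC50.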

[2] = target: T1, ALK tyrosine kinase receptor (Homo sapiens, UniProt Q9UM73); test: Inhibition of wild type human recombinant ALK after 30 mins by TR-FRET assay
Target sequence in this assay (Q9UM73 whole entry): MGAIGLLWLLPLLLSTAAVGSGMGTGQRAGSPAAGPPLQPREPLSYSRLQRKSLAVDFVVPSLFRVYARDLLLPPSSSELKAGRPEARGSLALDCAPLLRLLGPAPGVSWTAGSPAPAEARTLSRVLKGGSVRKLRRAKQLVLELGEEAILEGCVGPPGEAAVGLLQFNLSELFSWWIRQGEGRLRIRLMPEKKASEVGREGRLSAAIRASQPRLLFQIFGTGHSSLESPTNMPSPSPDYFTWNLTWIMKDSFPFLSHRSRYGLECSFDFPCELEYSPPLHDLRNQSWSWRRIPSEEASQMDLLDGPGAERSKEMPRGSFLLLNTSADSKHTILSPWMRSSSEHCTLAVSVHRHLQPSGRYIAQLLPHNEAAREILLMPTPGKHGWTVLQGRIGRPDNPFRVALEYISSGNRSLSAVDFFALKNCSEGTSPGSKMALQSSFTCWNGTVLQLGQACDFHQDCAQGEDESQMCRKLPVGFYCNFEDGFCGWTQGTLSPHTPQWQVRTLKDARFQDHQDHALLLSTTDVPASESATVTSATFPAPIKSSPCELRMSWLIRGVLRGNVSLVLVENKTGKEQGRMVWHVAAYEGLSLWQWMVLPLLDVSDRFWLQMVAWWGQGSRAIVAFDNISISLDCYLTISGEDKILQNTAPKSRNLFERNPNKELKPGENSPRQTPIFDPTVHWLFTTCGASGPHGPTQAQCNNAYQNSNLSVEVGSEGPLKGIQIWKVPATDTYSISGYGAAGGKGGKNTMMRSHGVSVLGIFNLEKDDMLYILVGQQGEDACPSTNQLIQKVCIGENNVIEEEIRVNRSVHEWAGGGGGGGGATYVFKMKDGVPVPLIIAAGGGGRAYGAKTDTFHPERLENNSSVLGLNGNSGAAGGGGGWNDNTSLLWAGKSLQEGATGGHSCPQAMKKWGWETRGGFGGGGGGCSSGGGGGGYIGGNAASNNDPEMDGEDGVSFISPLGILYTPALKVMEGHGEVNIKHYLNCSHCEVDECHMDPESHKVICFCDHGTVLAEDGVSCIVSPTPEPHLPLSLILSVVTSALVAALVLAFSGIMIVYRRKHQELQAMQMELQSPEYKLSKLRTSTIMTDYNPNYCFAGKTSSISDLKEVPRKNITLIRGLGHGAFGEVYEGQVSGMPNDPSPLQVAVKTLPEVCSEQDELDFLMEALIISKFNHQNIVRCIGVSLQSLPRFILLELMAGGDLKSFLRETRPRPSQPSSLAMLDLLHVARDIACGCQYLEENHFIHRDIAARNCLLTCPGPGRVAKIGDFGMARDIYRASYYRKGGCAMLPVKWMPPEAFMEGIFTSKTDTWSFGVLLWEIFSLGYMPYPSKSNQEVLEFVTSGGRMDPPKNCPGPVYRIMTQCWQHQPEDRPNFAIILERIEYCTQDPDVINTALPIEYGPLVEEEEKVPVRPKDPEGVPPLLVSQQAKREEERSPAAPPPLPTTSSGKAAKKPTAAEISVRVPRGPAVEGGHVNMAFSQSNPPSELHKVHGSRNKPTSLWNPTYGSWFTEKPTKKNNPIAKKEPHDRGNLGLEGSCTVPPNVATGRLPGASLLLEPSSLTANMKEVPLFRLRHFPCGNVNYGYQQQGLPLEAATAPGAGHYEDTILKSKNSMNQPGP

KARPAS-299 = test: Cytotoxicity against human KARPAS299 cells after 72 hrs by XTT assay; format: functional, cell-based; conditions: KARPAS-299, 72 h
[3] = target: T1, ALK tyrosine kinase receptor; test: Inhibition of ALK in human KARPAS299 cells assessed as phosphorylated ALK level; conditions: for inhibition: KARPAS-299
[4] = target: T2, Aurora kinase A (Homo sapiens) (UniProt O14965); test: Inhibition of aurora A kinase (unknown origin) at 100 nM
T2 sequence (whole entry): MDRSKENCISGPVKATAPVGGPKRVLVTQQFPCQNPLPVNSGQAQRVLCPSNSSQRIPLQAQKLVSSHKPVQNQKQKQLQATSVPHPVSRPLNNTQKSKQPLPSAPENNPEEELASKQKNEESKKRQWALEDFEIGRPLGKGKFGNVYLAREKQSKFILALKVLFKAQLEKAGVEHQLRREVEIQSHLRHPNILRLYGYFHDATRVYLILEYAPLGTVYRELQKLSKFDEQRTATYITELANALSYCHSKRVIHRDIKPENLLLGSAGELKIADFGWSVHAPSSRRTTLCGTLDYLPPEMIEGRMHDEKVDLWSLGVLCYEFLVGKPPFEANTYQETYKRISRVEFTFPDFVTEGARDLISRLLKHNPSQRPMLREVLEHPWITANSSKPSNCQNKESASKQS

[5] = target: T1, ALK tyrosine kinase receptor; test: Inhibition of ALK in human KARPAS299 cells assessed as phosphorylated Stat3 level after 6 hrs by Western blotting analysis; format: cell-based, KARPAS-299
How it was run: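 Karpas 299 cells (4 × 10^5) treated 6 h at set concentrations, with crizotinib at 10 μM as positive control; lysed in RIPA, 30 µg lysate run on 10% SDS-PAGE, PVDF blot probed for phospho-Stat3 (Tyr705) and total Stat3; ECL detection; IC50 from blot densitometry.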
Target sequence in this assay (Q9UM73 whole entry): as the sequence (Q9UM73 whole entry) above

[6] = target: Hepatocyte growth factor receptor (Homo sapiens) (UniProt P08581); test: Inhibition of c-Met (unknown origin) at 100 nM
[7] = target: Fibroblast growth factor receptor 1 (Homo sapiens) (UniProt P11362); test: Inhibition of FGFR1 (unknown origin) at 100 nM
[8] = target: Vascular endothelial growth factor receptor 2 (Homo sapiens) (UniProt P35968); test: Inhibition of KDR (unknown origin) at 100 nM
[9] = target: Macrophage-stimulating protein receptor (Homo sapiens) (UniProt Q04912); test: Inhibition of RON (unknown origin) at 100 nM
[10] = target: Cyclin-dependent kinase 2 (Homo sapiens) (UniProt P24941); test: Inhibition of CDK2 (unknown origin) at 100 nM

Chain of ALK tyrosine kinase receptor (Homo sapiens, UniProt Q9UM73, L1196M) (Q9UM73 19-1620 L1196M limits assumed): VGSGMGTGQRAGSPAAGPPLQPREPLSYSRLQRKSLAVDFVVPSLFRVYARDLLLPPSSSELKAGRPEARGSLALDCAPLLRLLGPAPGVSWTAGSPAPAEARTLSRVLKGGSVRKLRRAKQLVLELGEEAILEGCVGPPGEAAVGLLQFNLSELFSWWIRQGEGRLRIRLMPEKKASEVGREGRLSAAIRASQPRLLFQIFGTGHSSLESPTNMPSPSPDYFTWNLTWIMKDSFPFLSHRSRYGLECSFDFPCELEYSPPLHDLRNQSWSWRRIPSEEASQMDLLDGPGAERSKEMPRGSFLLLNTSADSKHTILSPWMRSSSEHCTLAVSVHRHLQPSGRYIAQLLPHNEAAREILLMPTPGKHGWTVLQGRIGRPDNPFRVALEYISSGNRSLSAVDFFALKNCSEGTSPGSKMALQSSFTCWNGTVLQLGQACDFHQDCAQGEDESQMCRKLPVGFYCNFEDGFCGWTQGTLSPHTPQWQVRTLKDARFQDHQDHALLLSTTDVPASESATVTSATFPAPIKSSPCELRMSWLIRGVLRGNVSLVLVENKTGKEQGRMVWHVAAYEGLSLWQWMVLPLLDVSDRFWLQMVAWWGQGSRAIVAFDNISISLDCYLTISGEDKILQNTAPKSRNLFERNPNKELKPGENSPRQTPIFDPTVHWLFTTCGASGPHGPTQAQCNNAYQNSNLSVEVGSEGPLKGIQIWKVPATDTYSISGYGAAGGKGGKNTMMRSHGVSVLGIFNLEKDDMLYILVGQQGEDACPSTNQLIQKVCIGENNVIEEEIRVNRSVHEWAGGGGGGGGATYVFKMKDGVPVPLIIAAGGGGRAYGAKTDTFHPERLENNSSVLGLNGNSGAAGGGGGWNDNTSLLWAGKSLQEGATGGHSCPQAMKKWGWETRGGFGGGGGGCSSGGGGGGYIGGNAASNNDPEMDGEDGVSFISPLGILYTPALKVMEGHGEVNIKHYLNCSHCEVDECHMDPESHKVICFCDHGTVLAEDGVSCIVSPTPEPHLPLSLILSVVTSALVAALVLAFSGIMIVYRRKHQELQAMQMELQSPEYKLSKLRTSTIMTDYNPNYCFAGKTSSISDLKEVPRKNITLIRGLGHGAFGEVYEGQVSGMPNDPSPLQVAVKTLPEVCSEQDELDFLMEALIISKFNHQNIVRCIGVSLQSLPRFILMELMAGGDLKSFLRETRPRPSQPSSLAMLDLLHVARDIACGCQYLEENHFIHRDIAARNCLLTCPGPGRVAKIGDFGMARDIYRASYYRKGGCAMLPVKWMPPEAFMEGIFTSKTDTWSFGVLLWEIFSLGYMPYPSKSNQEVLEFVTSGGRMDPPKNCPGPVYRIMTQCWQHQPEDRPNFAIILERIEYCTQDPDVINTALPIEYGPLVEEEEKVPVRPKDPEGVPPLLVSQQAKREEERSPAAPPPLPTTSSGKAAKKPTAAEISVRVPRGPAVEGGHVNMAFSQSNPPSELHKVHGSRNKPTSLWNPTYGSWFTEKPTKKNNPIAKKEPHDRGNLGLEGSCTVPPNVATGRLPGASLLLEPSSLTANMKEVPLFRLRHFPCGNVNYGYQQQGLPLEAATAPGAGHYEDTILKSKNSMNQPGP
Chain of Vascular endothelial growth factor receptor 2 (Homo sapiens) (P35968 whole entry): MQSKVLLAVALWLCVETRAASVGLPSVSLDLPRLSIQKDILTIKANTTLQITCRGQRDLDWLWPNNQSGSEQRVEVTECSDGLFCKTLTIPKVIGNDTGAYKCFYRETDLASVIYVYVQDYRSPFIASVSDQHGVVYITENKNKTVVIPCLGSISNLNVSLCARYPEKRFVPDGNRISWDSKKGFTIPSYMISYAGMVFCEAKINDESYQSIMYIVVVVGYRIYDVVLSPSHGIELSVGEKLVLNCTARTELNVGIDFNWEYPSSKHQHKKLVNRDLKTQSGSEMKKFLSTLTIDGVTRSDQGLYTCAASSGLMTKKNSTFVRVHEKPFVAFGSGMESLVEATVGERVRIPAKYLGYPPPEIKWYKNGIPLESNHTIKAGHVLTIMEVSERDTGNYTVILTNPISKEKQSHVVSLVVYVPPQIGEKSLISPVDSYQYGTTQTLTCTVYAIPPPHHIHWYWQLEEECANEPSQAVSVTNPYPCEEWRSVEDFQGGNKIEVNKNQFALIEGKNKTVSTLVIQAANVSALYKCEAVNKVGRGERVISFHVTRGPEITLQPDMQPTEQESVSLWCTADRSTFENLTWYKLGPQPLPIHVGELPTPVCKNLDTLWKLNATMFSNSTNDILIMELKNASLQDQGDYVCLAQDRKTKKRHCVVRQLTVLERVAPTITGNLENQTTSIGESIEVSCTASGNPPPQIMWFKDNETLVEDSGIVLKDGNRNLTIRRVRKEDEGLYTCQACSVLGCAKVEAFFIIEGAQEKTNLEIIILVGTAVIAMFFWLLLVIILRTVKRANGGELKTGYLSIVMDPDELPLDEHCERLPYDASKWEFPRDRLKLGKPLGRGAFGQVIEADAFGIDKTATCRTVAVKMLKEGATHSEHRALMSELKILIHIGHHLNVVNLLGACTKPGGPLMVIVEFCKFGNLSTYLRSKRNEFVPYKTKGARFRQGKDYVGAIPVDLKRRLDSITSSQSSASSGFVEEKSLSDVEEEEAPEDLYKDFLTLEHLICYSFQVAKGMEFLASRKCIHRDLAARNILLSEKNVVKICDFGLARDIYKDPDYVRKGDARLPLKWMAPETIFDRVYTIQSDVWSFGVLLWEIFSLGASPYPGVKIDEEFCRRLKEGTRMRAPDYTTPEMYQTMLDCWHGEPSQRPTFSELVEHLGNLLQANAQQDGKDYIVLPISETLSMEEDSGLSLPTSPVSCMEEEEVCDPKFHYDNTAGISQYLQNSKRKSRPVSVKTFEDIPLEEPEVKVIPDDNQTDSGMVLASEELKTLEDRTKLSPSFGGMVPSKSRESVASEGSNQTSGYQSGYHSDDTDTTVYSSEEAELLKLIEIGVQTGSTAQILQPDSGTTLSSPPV

Structure (SMILES)	Ratio IC50 (Homo sapiens)	IC50 [1]	IC50 [2]	IC50 [3]	inhibition [3]	inhibition [4]	IC50 [5]	inhibition [6]	inhibition [7]	inhibition [8]	inhibition [9]	inhibition [10]	IC50 (KARPAS-299)
Cn1cc(-c2cnc3[nH]cc(-c4cnn(Cc5ccc(F)cc5)c4)c3c2)cn1		256 nM	70 nM	3910 nM	Dose-dependent effect	74%	3010 nM						1780 nM
Cn1cc(-c2cnc3[nH]cc(-c4cnn(Cc5cccc(C(=O)O)c5)c4)c3c2)cn1		811 nM	98 nM										> 10000 nM
Cn1cc(-c2cnc3[nH]cc(-c4cnn(Cc5cccc(Cl)c5)c4)c3c2)cn1		143 nM	30 nM	3120 nM	Dose-dependent effect	87%	986 nM						855 nM
Cn1cc(-c2cnc3[nH]cc(-c4cnn(Cc5cccc(O)c5)c4)c3c2)cn1		200 nM	41 nM			93%							3360 nM
Cn1cc(-c2cnc3[nH]cc(-c4cnn(Cc5cccc(C#N)c5)c4)c3c2)cn1		150 nM	32 nM			85%							1610 nM
Cn1cc(-c2cnc3[nH]cc(-c4cnn(Cc5ccccc5)c4)c3c2)cn1		141 nM	90 nM			84%		7%	14%	28%	21%	41%	3000 nM
Cn1cc(-c2cnc3[nH]cc(-c4cnn(Cc5ccccc5F)c4)c3c2)cn1		223 nM	85 nM			64%							2090 nM
Cn1cc(-c2cnc3[nH]cc(-c4cnn(Cc5ccc(F)c(F)c5)c4)c3c2)cn1		379 nM	84 nM	3300 nM	Dose-dependent effect	84%	986 nM						2260 nM
Cc1nn(Cc2cccc(F)c2)c(C)c1-c1c[nH]c2ncc(-c3cnn(C)c3)cc12	11	275 nM	31 nM										
Cn1cc(-c2cnc3[nH]cc(-c4cnn(Cc5cccc([N+](=O)[O-])c5)c4)c3c2)cn1			70 nM										1850 nM
Cc1nn(Cc2cc(F)ccc2F)c(C)c1-c1c[nH]c2ncc(-c3cnn(C)c3)cc12	3	428 nM	63 nM										
Cn1cc(-c2cnc3[nH]cc(-c4cnn(Cc5cccc(C(F)(F)F)c5)c4)c3c2)cn1		465 nM	247 nM			84%							1010 nM

Now those with a lower IC50 [2], led by results:

Ratio IC50 (Homo sapiens)	IC50 [1]	IC50 [2]	IC50 [3]	inhibition [3]	inhibition [4]	IC50 [5]	inhibition [6]	inhibition [7]	inhibition [8]	inhibition [9]	inhibition [10]	Structure (SMILES)	IC50 (KARPAS-299)
30	310 nM	26 nM										Cc1nn(Cc2cc(F)cc(F)c2)c(C)c1-c1c[nH]c2ncc(-c3cnn(C)c3)cc12	
		28 nM										Cn1cc(-c2cnc3[nH]cc(-c4cnn(Cc5cccc(N)c5)c4)c3c2)cn1	3630 nM
	47 nM	6 nM			74%							Cn1cc(-c2cnc3[nH]cc(-c4cnn(Cc5cc(F)cc(F)c5)c4)c3c2)cn1	664 nM
	124 nM	29 nM	900 nM	Dose-dependent effect	75%	1590 nM						Cn1cc(-c2cnc3[nH]cc(-c4cnn(Cc5cc(F)ccc5F)c4)c3c2)cn1	1200 nM
6	56 nM	6 nM										Cc1nn(Cc2cccc(F)c2)cc1-c1c[nH]c2ncc(-c3cnn(C)c3)cc12	
2	35 nM	5.6 nM	219 nM	Dose-dependent effect	84%	138 nM						Cn1cc(-c2cnc3[nH]cc(-c4cnn(Cc5cccc(F)c5)c4)c3c2)cn1	466 nM
